According to ChEMBL document CHEMBL3232757, “Structure-activity relationships for withanolides as inducers of the cellular heat-shock response” (J Med Chem, 2014):
pIC50: −log10 of the molar value. Peptide text beside a SMILES is read from it. * marks the point of attachment. Cbz = O=C(OCc1ccccc1)*

How the values were obtained:
[1] = molecular target: Heat shock 70 kDa protein 6 (Homo sapiens) (UniProt P17066); experiment: Induction of […] (unknown origin)-mediated heat shock response expressed in human 293T cells coexpressing GFP assessed as heat shock index after overnight incubation by luciferase reporter gene assay relative to control; assay type: cell-based
Method in brief: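 293T cells transduced with a lentiviral EGFP–firefly luciferase fusion under HSP70B′ promoter elements, enriched by heat shock (42 °C, 1 h) plus FACS, then reverse-sorted to remove constitutive expressers. Cells in DMEM/10% FBS were seeded at 20 000/well and given serial dilutions next day, quadruplicate wells, overnight. Read by Steady-Glo luminescence. Index = [Log2(treated/control)]/concentration (μM) at maximal response.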

[2] = Cytotoxicity against human NCI-H929 cells after 3 days by Alamar blue assay; assay type: functional, cell-based; conditions: NCI-H929, 72 h

Heat shock 70 kDa protein 6 (Homo sapiens), sequence (P17066 whole entry, the tested form may be a part): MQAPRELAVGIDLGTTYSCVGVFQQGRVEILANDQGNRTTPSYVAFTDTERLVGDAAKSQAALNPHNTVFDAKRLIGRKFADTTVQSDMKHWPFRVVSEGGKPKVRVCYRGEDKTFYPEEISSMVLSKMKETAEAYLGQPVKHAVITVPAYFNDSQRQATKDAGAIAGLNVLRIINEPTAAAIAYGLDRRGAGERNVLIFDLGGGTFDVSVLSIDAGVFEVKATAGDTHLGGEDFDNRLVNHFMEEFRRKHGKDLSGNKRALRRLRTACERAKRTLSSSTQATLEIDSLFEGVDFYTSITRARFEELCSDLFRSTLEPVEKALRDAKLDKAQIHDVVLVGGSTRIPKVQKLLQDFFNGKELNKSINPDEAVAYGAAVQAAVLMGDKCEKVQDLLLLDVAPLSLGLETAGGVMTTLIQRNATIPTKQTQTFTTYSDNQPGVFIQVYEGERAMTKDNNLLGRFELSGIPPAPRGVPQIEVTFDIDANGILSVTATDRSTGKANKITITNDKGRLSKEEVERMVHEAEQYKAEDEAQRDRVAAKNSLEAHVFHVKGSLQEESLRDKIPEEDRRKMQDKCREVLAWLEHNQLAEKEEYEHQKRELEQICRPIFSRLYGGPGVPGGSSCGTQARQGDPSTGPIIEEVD

Row | Structure (SMILES) | fold change (FC) [1] | pIC50 [2]
1 | CC1=C(CO)C(=O)OC([C@@H](C)C2CCC3C4C(CC[C@@]32C)[C@@]2(C)C(=O)C=CC[C@]2(O)[C@H]2O[C@@H]42)C1 (stereo not given in full) | 0 | < 5.00
2 | CC1=C(CO)C(=O)O[C@@H]([C@@H](C)[C@H]2CC[C@H]3[C@@H]4C[C@H]5O[C@]56[C@@H](O)[C@@H](O)CC(=O)[C@]6(C)[C@H]4CC[C@]23C)C1 [VISCOSALACTONE B] | 0 | < 5.00
3 | CC(C)C[C@@H](C=O)NC(=O)[C@H](CC(C)C)NC(=O)[C@H](CC(C)C)NC(=O)OCc1ccccc1 [MG-132] (Cbz-Leu-Leu-Leu-aldehyde) | 0.71 | 6.77
4 | CC(=O)OCC1=C(C)C[C@H]([C@@H](C)[C@H]2CC[C@H]3[C@@H]4C[C@H](OC(C)=O)[C@]5(O)[C@@H](OC(C)=O)C=CC(=O)[C@]5(C)[C@H]4CC[C@]23C)OC1=O | 0.74 | 5.64
5 | CC1=C(CO)C(=O)O[C@@H]([C@@H](C)[C@H]2CC[C@H]3[C@@H]4CC=C5C[C@@H](O)C[C@H](O)[C@]5(C)[C@H]4CC[C@]23C)C1 | 0 | 5.30
6 | CC(=O)OCC1=C(C)C[C@H]([C@@H](C)[C@H]2CC[C@H]3[C@@H]4[C@@H]5O[C@@H]5[C@@]5(O)CC=CC(=O)[C@]5(C)[C@H]4CC[C@]23C)OC1=O | 0 | < 5.00
7 | CC(=O)OCC1=C(C)C[C@H]([C@@H](C)[C@H]2CC[C@H]3[C@@H]4C[C@@H](OC(C)=O)[C@@]5(O)CC=CC(=O)[C@]5(C)[C@H]4CC[C@]23C)OC1=O | 0 | < 5.00
8 | CC1=C(CO)C(=O)O[C@@H]([C@@H](C)[C@H]2CC[C@H]3[C@@H]4C[C@H]5O[C@]56[C@@H](O)CCC(=O)[C@]6(C)[C@H]4CC[C@]23C)C1 | 0 | < 5.00
9 | CCCCO[C@H]1CC(=O)[C@]2(C)[C@H]3CC[C@]4(C)[C@@H]([C@H](C)[C@H]5CC(C)=C(CO)C(=O)O5)CC[C@H]4[C@@H]3C[C@H]3O[C@]32[C@H]1O | 0 | 5.06
10 | CC1=C(CO)C(=O)O[C@@H]([C@@H](C)[C@H]2CC[C@H]3[C@@H]4C[C@H](O)[C@]5(O)[C@@H](O)C=CC(=O)[C@]5(C)[C@H]4CC[C@]23C)C1 | 0 | < 5.00

Now from value to molecule, other results behind:

Row | fold change (FC) [1] | Structure (SMILES) | pIC50 [2]
11 | 0.2 | CC1=C(COS(=O)(=O)O)C(=O)O[C@@H]([C@@H](C)[C@H]2CC[C@H]3[C@@H]4C[C@H]5O[C@]56[C@@H](O)C=CC(=O)[C@]6(C)[C@H]4CC[C@]23C)C1 | 5.48
12 | 0 | CC1=C(CO)C(=O)O[C@@H]([C@@H](C)[C@H]2CC[C@H]3[C@@H]4C[C@@H](O)[C@@]5(O)CC=CC(=O)[C@]5(C)[C@H]4CC[C@]23C)C1 [JABOROSALACTONE D] | < 5.00
13 | 0 | CC1=C(CO)C(=O)O[C@@H]([C@@H](C)[C@H]2CC[C@H]3[C@@H]4C[C@H]5O[C@]56[C@@H](O)C=CC(=O)[C@]6(C)[C@H]4C[C@@H](O)[C@]23C)C1 | 5.37
14 | 0 | CC1=C(COS(=O)(=O)O)C(=O)O[C@@H]([C@@H](C)[C@H]2CC[C@H]3[C@@H]4C[C@H]5O[C@]56[C@@H](OS(=O)(=O)O)C=CC(=O)[C@]6(C)[C@H]4CC[C@]23C)C1 | < 5.00
15 | 0 | CC1=C(CO)C(=O)O[C@@H]([C@@H](C)[C@H]2C[C@@H](O)[C@H]3[C@@H]4C[C@H]5O[C@]56[C@@H](O)C=CC(=O)[C@]6(C)[C@H]4CC[C@@]32C)C1 | 5.42
